Screening data as filed in PubChem BioAssay.
APJ agonist = agonists of human apelin receptor APJ, primary screen, CHO-K1 cells, PathHunter beta-arrestin, luminescence; 330,000 tested, 0.11% active; 0% DMSO wells, 100% apelin; AID 2520, 2010; activation, % at 20 µM; P35414;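 active means activation more than six SD over the plate average, tested at 20 µM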;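 further: 0% = DMSO alone and 100% = apelin-13 at 10 nM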
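Test system – PathHunter CHO-K1 APJ (AGTRL-1) beta-arrestin reporter cells · Input – 1000 cells/well · Compound – single test compound dose, 20 µM final, 1% DMSO · Times – compound stimulation 90 min at 25 °C, detection 60 min · Technique – beta-gal luminescence · Read-out basis – APJ–arrestin association signal · Control set – negative DMSO alone, positive Apelin-13 at 10 nM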
APJ antag = antagonists of human apelin receptor APJ, primary screen, CHO-K1 cells, beta-arrestin complementation, luminescence | P35414 | inhibition, % at 20 µM | 330,000 tested, 0.32% active | AID 2521, 2010;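 active means inhibition above about 40% at 20 µM, limit read from the data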;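 further: cells challenged with 10 nM apelin-13 agonist together with compound; plate controls were apelin-13 plus DMSO wells for no effect and DMSO wells lacking apelin-13 for full effect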
CXCR6 block = CXCR6 receptor inhibitors, primary screen, cell-based, beta-arrestin, luminescence, CHO-K1 PathHunter, 1536-well; inhibition, % at 20 µM; C-X-C chemokine receptor type 6 (Homo sapiens), O00574; 360,000 tested, 0.36% active; in the data active means inhibition above about 34%, passing the limit was not always enough;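 further: antagonist mode with CXCL16 agonist at 10 nM final; 0% = 10 nM CXCL16 with DMSO and 100% = unstimulated wells without agonist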
EBI2 antag = EBI2 receptor antagonists, beta-arrestin recruitment, primary screen, cell-based, luminescence, 7a,25-OHC stimulation, uHTS; G-protein coupled receptor 183 (Homo sapiens), P32249; 7a,25-OHC stimulated; inhibition, % at 5 µM; 360,000 tested, 0.81% active; AID 651636, 2012; in the data active means inhibition above about 38%;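 further: enzyme fragment complementation signal reports receptor beta-arrestin coupling in cells; 0% = agonist plus DMSO wells and 100% = wells without agonist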
CCR6 antag = CCR6 receptor antagonists, primary screen, cell-based, CHO-K1, luminescence, beta-arrestin, uHTS | C-C chemokine receptor type 6 (Homo sapiens), P51684 | CHO-K1 CCR6 PathHunter beta-arrestin, CCL20-stimulated | inhibition, % at 20 µM | 340,000 tested, 0.49% active | AID 493098, 2011;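 active means compounds whose inhibition of the agonist-driven luminescence signal at 20 µM reaches about 50%, limit read from the data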;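 further: cells stimulated with CCL20 at 14 nM final; plate controls were DMSO with CCL20 for no effect and DMSO without agonist for full effect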
Target sequence (P51684 whole entry, looked up): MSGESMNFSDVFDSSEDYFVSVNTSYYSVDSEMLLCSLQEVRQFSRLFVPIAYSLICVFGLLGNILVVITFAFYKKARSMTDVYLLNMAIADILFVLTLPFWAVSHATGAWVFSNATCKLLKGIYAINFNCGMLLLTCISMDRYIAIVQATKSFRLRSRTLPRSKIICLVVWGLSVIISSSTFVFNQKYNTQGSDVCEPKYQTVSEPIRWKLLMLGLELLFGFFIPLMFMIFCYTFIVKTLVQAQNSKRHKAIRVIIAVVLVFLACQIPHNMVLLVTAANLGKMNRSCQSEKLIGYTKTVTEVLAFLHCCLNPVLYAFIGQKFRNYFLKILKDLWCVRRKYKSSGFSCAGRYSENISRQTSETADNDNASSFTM
HTR2A ag = mouse Htr2a agonists via beta-arrestin recruitment, primary screen, cell-based, luminescence. 360,000 tested, 0.66% active. activation, % at 7.6 µM. CHO-K1 mHTR2A beta-arrestin complementation; percent of 30 µM serotonin response. 5-hydroxytryptamine receptor 2A (Mus musculus), P35363;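 active means activation above a run cutoff, the mean activation of all tested compounds plus 3 SD, cut at about 14% in these data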;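 further: 0% = plate median of compound wells and 100% = 30 µM serotonin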
* hit, by the source's call. Hits are enriched below; roughly 2.1% of the tested compounds scored in any of these assays.

What do the screens show for `C=CC[C@@H](CC(=O)N(CCO)Cc1ccccc1)C(=O)NC[C@H](OC(=O)[C@@H](CC=C)Cc1ccc(F)cc1)c1ccccc1`?
APJ agonist: -3; APJ antag: 10; CXCR6 block: 27; EBI2 antag: -4; CCR6 antag: 29; HTR2A ag: 13

How did O=C(NC(=S)Nc1ccc(-c2ccc(CO)o2)cc1)c1cccs1 do in these assays?
APJ agonist: -7; APJ antag: 51*; CXCR6 block: 16; EBI2 antag: 7; CCR6 antag: 46; HTR2A ag: 0

Results for Cc1c(C(=O)NC(=S)Nc2ccc3c4c(cccc24)CC3)cccc1[N+](=O)[O-] ?
APJ agonist: -3; APJ antag: 4; CXCR6 block: 28; EBI2 antag: 18; CCR6 antag: 67*; HTR2A ag: 2

How did O=C(CN1CCOCC1)Nc1nc(-c2ccc3c(c2)CCN3S(=O)(=O)c2ccccc2)cs1 do in these assays?
APJ agonist: 0; APJ antag: 0; CXCR6 block: -7; EBI2 antag: 17; CCR6 antag: 12; HTR2A ag: 15*

What do the screens show for `CCOC(=O)/C(=C/c1ccc(N2CCC(c3ccccc3)=N2)cc1)C(C)=O`?
CXCR6 block: 3; EBI2 antag: 49*; CCR6 antag: 24; HTR2A ag: -1

What do the screens show for `CC(=O)c1cccc(NC(=O)C2CC(=O)N(C3CCCC3)C2)c1` (centres undefined)?
APJ agonist: -2; APJ antag: -1; CXCR6 block: -2; EBI2 antag: 8; CCR6 antag: 5; HTR2A ag: 3

How did Cc1cc(C)c2cccc(NC(=S)NC(=O)c3ccccc3)c2n1 do in these assays?
APJ agonist: -1; APJ antag: 12; CXCR6 block: 30; EBI2 antag: 15; CCR6 antag: 69*; HTR2A ag: 1

Results for O=C1C=CC(=O)N1c1ccc(OC(F)F)cc1 ?
CXCR6 block: 103*; EBI2 antag: 7; HTR2A ag: 5

What do the screens show for `O=C(Cn1c(=O)oc2cc(S(=O)(=O)N3CCCC3)ccc21)N1CCN(c2ccccc2)CC1`?
APJ agonist: -3; APJ antag: -32; CXCR6 block: 12; EBI2 antag: 5; CCR6 antag: 22; HTR2A ag: 6

Results for Cc1csc2nc(COC(=O)CNC(=O)c3ccc(Cl)cc3)cc(=O)n12 ?
APJ agonist: -1; APJ antag: 8; CXCR6 block: 12; EBI2 antag: -4; CCR6 antag: 4; HTR2A ag: 4

How did CCc1ccccc1NC(=S)N(CCN1CCOCC1)C1CCN(C(C)=O)CC1 do in these assays?
APJ agonist: -4; APJ antag: 7; CXCR6 block: -1; EBI2 antag: 0; CCR6 antag: -3; HTR2A ag: 0

Results for CCC(C)[C@H](NC(=O)[C@@H]1CSC2c3ccccc3C(=O)N21)C(=O)NCc1ccco1 (some centres undefined) ?
APJ agonist: 9; APJ antag: 12; CXCR6 block: -8; EBI2 antag: 1; CCR6 antag: 14; HTR2A ag: -1

What do the screens show for `Cc1ccccc1CS(=O)(=O)c1nnc([C@H](CC(C)C)NC(=O)OC(C)(C)C)o1`?
APJ agonist: -1; APJ antag: 31; CXCR6 block: 27; EBI2 antag: 13; CCR6 antag: 53*; HTR2A ag: -7

How did OC(Cn1cncn1)(c1ccc(F)cc1)c1ccc(Cl)cc1 (centres undefined) do in these assays?
APJ agonist: -3; APJ antag: 11; CXCR6 block: -4; EBI2 antag: -4; CCR6 antag: 6; HTR2A ag: 2

What do the screens show for `O=S1(=O)CCC(N=Nc2c(O)n(Cc3ccccc3)c3ccccc23)C1` (centres undefined)?
APJ agonist: -4; APJ antag: -2; CXCR6 block: 1; EBI2 antag: 5; CCR6 antag: 13; HTR2A ag: -5

Results for Cc1ccc(OCCCN2C(=O)C(=O)c3cccc(C)c32)cc1 ?
APJ agonist: -10; APJ antag: 38; CXCR6 block: 19; EBI2 antag: 8; CCR6 antag: 57*; HTR2A ag: -7

Results for O=C(Nc1ccc(S(=O)(=O)N2CCCCC2)cc1)c1ccncc1 ?
APJ agonist: 9; APJ antag: 0; CXCR6 block: -8; EBI2 antag: -7; CCR6 antag: 58*; HTR2A ag: -1

How did CC1(C)OC(=O)C=C[C@]2(C)[C@H]3CC[C@@]4(C)[C@H](C(=O)O)OC(=O)[C@H]5O[C@]54[C@]3(C)C(=O)C[C@@H]12 do in these assays?
APJ agonist: -5; APJ antag: -1; CXCR6 block: -6; EBI2 antag: 3; CCR6 antag: -5; HTR2A ag: 3

What do the screens show for `COCCn1c(SCC(=O)Nc2ccc(OC)cc2OC)nc2ccccc2c1=O`?
APJ agonist: 0; APJ antag: 9; CXCR6 block: 6; EBI2 antag: -11; CCR6 antag: 4; HTR2A ag: -2

What do the screens show for `CCOc1cc(/C=N/NC(N)=S)cc(Br)c1OCc1ccccc1C`?
APJ agonist: -7; APJ antag: 3; CXCR6 block: 5; EBI2 antag: 47*; CCR6 antag: 16; HTR2A ag: 11

Results for COc1ccccc1CNC(=O)C(=O)NCC1OCCCN1S(=O)(=O)c1cccs1 (centres undefined) ?
APJ agonist: 0; APJ antag: -2; CXCR6 block: 4; EBI2 antag: 5; CCR6 antag: 5; HTR2A ag: 17*

Results for Cc1ccc(NS(=O)(=O)c2c(C)[nH]c(C)c2C(=O)N2CCCCC2)c(Cl)c1 ?
APJ agonist: -3; APJ antag: 9; CXCR6 block: 6; EBI2 antag: 5; CCR6 antag: 11; HTR2A ag: -1

Results for COc1ccc2[nH]c3c4c(ccc3c2c1)C(=O)C=CC4=O ?
APJ agonist: 3; APJ antag: 21; CXCR6 block: 30; EBI2 antag: 35; CCR6 antag: 61*; HTR2A ag: -2

How did COc1ccc(N2C(=O)CC(Sc3ncn[nH]3)C2=O)c(OC)c1 (centres undefined) do in these assays?
APJ agonist: 4; APJ antag: 9; CXCR6 block: -4; EBI2 antag: -2; CCR6 antag: 79*; HTR2A ag: 0

Results for COc1ccc(N2CCN(C(=O)c3ccc(Br)cc3)CC2)c([N+](=O)[O-])c1 ?
APJ agonist: -2; APJ antag: 11; CXCR6 block: 1; EBI2 antag: 72*; CCR6 antag: 11; HTR2A ag: -2

Results for COc1ccc(S(=O)(=O)N2CCOC2CNC(=O)C(=O)NCc2ccc(F)cc2)cc1OC (centres undefined) ?
APJ agonist: 5; APJ antag: 4; CXCR6 block: -4; EBI2 antag: -5; CCR6 antag: 11; HTR2A ag: -3

What do the screens show for `CC(CCc1ccccn1)C(=O)C(C)CCc1ccccn1` (centres undefined)?
CXCR6 block: -8; EBI2 antag: -6; CCR6 antag: 8; HTR2A ag: 0

How did O=C(O)c1nn(CC(=O)N2CCCCCC2)c(=O)c2ccccc12 do in these assays?
APJ agonist: -3; APJ antag: -3; CXCR6 block: 3; EBI2 antag: 1; CCR6 antag: 3; HTR2A ag: 1
